Key:
Type in all cases: organism-based
[1] = tested on: Mus musculus; assay: Toxicity in mouse assessed as mouse survival at 100 mg/kg, ip qd on day 19; set-up: dose 100 mg/kg, route intraperitoneal; conditions: in vivo
Method in brief: (§1)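 Female athymic nude mice were given intraperitoneal injections of 400, 200 or 100 mg/kg, one mouse per dose level. Body weight loss was monitored, and survival was recorded after 19 days.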

[2] = tested on: Mus musculus; assay: Toxicity in mouse assessed as mouse survival at 200 mg/kg, ip qd on day 19; set-up: dose 200 mg/kg, route intraperitoneal; conditions: in vivo; method in brief: as §1
[3] = tested on: Mus musculus; assay: Toxicity in mouse assessed as mouse survival at 400 mg/kg, ip qd on day 19; set-up: dose 400 mg/kg, route intraperitoneal; conditions: in vivo; method in brief: as §1
[4] = Toxicity in mouse assessed as mouse survival administered intraperitoneally once daily measured after 19 days; conditions: in vivo, ip; method in brief: as §1
[5] = tested on: Mus musculus; assay: Toxicity in mouse assessed as mouse survival at 50 mg/kg, ip qd on day 19; set-up: dose 50 mg/kg, route intraperitoneal; conditions: in vivo
[6] = tested on: Mus musculus; assay: Toxicity in mouse assessed as mouse survival at 25 mg/kg, ip qd on day 19; set-up: dose 25 mg/kg, route intraperitoneal; conditions: in vivo

SMILES | Activity [1] | Activity [2] | Activity [3] | MTD at 456 h [4] [mg/kg] | Activity [5] | Activity [6]
CN1C(=O)C(=Cc2cn(Cc3ccccc3)c3ccccc23)C(=O)N(C)C1=O | Non-toxic | Non-toxic | Non-toxic | 400 | – | –
O=C1NC(=O)C(=Cc2cn(Cc3ccccc3)c3ccccc23)C(=O)N1 | Toxic | Toxic | Toxic | 50 | Non-toxic | Non-toxic
